Test system: MS2 coat protein
Assay: apparent Kd, MS2 coat protein; higher = weaker binding; RNA-MaP array; FMN 200 µM where present
In short: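 Binding was read on Illumina sequencing-chip clusters where stalled E. coli RNA polymerase had transcribed each design. A titration of SNAP-549-labelled MS2 coat protein began at 0.7 or 1.5 nM and doubled to 3 µM, once without ligand and once with constant ligand, in 100 mM Tris-HCl pH 7.5, 80 mM KCl, 4 mM MgCl2, BSA, DTT, yeast tRNA and Tween-20. The apparent Kd is the median of filtered per-cluster binding-curve fits, based on green signal normalised to red-channel RNA signal and control-cluster median Fmax.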

[1] = designed as: OFF switch for flavin mononucleotide, no ligand
[2] = ligand present: flavin mononucleotide, designed as: OFF switch for flavin mononucleotide
[3] = designed as: ON switch for flavin mononucleotide, no ligand
[4] = ligand present: flavin mononucleotide, designed as: ON switch for flavin mononucleotide

| Sequence | apparent Kd [1] | apparent Kd [2] | apparent Kd [3] | apparent Kd [4] |
| --- | --- | --- | --- | --- |
| GGAUUACAUGAGGAUCACCCAUGUGAGGAUAUCGAUGUCCUCCCUCCCGUGCGGGACUCGAGAAGGCACUUGGA | 51.9 nM | 78.8 nM |  |  |
| AGCUACGUUUCGUAGCAGCUAGGUGAGGAUAUUCAAAAUUUCACAUGAGGAUCACCCAUGUAUGUGAAGAAGGCGCCUAGAAAG |  |  | 7.29 nM | 4.74 nM |
| GCCAGAGAAGGAUAUACGAGGAUCGAGUGGUCACACCUACAACAUGAGGAUCACCCAUGUAGAAGGUUUCGGCU | 13.9 nM | 16.3 nM |  |  |
| AGGUAAACCACAGGAUAUGGCUAGCAUAGCUAGCCAGAAGGGUGGUCGUAACCAUGUAAAUACAUGAGGAUCACCCAUGUAUCC |  |  | 89.8 nM | 36 nM |
| AUUACAUGAGGAUCACCCAUGUACAGAACGUUUCAUUACAGUGAGGAUAUACGAAAUGUAAAAGCGUAGAAGGCACUGGGUACA |  |  | 29.5 nM | 22.2 nM |
| GUCAGCUCGUCAGGAUAUACGUCACUGCUUCGGCAGUGUGGUAAGAUCACAUGAGGAUCACCCAUGUAGAAGGGACGAGCUGAA | 11.8 nM | 209 nM |  |  |
| GUCAGCUCGUGAGGAUAUACAACACUGCUUCGUCAGUGUAUUAAGAUCACAUGAGGAUCACCCAUGUAGAAGGCACGAGCUGAU | 12.2 nM | 211 nM |  |  |
| UUUACAUGAGGAUCACCCAUGUAUAGAACGGUUCAUUAAAGUGAGGAUAUACGAAAUUUAAAAUCGUAGAAGGCACUGGGUACA |  |  | 17 nM | 19.1 nM |
| GUAGAGUAAGGAUAUACUGAAUAGGAUAGAAUGGUUAGAAAGUAGAAGGUACAUGAGGAUCACCCAUGUAAUGU | 20.3 nM | 19.7 nM |  |  |
| CCGUGGCAAGGAUAUACAUAGGAGAGGAAGGCAAGAGGUGGACAUGAGGAUCACCCAUGUAGAAGGUGCAGAUC | 226 nM | 236 nM |  |  |
| CAAUUGGCACAGAAGGGUGACAUGAGGAUCACCCAUGUAGCGUGGCACUCAGGAGGAACCACGCCACAGGAUAUGUGCGGGCAC |  |  | 65 nM | 76.6 nM |
| ACCUGGAUAGGAUAUACAUGAGGAUCACCCAUGUGACUCAGGCCAGGGAAGUACUUCGGUAGAAGGGUCCAGUA | 18.2 nM | 20.7 nM |  |  |
| CCCUCACAUGAGGAUCACCCAUGUCAGGAUAUUCGAGGCGCAAAUACGCCAAAUGCAGGAAGAAGGGACGUGCC | 15.5 nM | 22.4 nM |  |  |
| UGUGCGUAUGUGAGGAUAUGCUGGUCCUUGGCUCGGCAGAAGGCACAUGAGGAUCACCCAUGUGGUGUCGUACG | 75.5 nM | 199 nM |  |  |
| AGCUGUGGCCGAGGAUAUCUGAACCUUCAAACCGAAAUAUAAUCGGACAUGAGGAUCACCCAUGUAGAGAAGGCGGUCUCAGCA | 12 nM | 22.6 nM |  |  |
| CAACCGUUGCAGAAGGUUAAAUAAAUUCUCUUCUUGUUUACAUGAGGAUCACCCAUGUUUUUGUUGAAGGAUAUGCAAGGGUUG | 5.59 nM | 5.79 nM |  |  |
| GCGUUGAACGAGAAGGCCAAUACAUGAGGAUCACCCAUGUUGUGAUGUUUUGGAGGAUAUCGAUCGUCGUCUCAUGAGCAACGC | 7.47 nM | 10.2 nM |  |  |
| CCACCAAUCGAGAAGGGCCCAUGUGCUACAUCGGCAGGAUAUCGACAUGAGGAUCACCCAUGUUGGCGAUCCUUUUUGGCGGAC | 176 nM | 35.9 nM |  |  |
| GAUCCUCGCGGAGGAUAUAUAAGUGGAUCACCCAUAGAAGGCCGAACAUGAGGAUCACCCAUGUGGAACAGGAUCACCGUUGUU |  |  | 79 nM | 77 nM |
| AACGUUCGAGGAUAUGUGGCGCUGCACAUGAGGAUCACCCAUGUGAGGACUUGCAGCAUCACAGAAGGUGACCUGC | 94 nM | 84.6 nM |  |  |
| CUUUUGUGAGGAUAUUCGUAGUAGGGUCAUGGCAUUAUUAUGAAGAAGGCACAUGAGGAUCACCCAUGUACCUU | 17.3 nM | 34.6 nM |  |  |

From the EternaBench riboswitch data
